According to ChEMBL document CHEMBL1141109, “Synthesis of an estrogen receptor beta-selective radioligand: 5-[18F]fluoro-(2R,3S)-2,3-bis(4-hydroxyphenyl)pentanenitrile and comparison of in vivo distribution with 16alpha-[18F]fluoro-17beta-estradiol” (J Med Chem, 2005):

How the values were obtained:
[1] = Biodistribution of [18F]-FES in alpha estrogen receptor knock out mouse bone after 30 min; (n=3); type: ADME, organism-based, Bone element; conditions: in vivo, 0.5 h
Method in brief: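 Female αERKO mice rested 48 h after shipping and fed estrogen-free chow. Estrous stage was checked by daily vaginal smears, and mice were used in diestrus. Each received 13 µCi [18F]FES in 100 µL 10% ethanol/saline. Animals were sacrificed at 30 min, 1 h or 2 h (n = 3 each). Tissue uptake is reported as %ID/g ± SD.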

[2] = Biodistribution of [18F]FES in beta estrogen receptor knock out mouse spleen after 1 h; (n=3); type: ADME, organism-based; conditions: in vivo
[3] = Biodistribution of [18F]FES in beta estrogen receptor knock out mouse uterus after 1 h; (n=3); type: ADME, organism-based; conditions: in vivo
[4] = Biodistribution of [18F]FES in alpha estrogen receptor knock out mouse blood after 30 min; (n=3); type: ADME, organism-based; conditions: in vivo, 0.5 h
Method in brief: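 Female αERKO mice were rested 48 h after shipping and fed estrogen-free chow. They were staged by daily vaginal smears and studied in diestrus. Each received 13 µCi [18F]FES in 100 µL 10% ethanol/saline and was sacrificed at 30 min, 1 h or 2 h (n = 3 per time). Tissue uptake is given as %ID/g ± SD.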

[5] = Biodistribution of [18F]-FEDPN in alpha estrogen receptor knock out mouse blood after 30 min; (n=3); type: ADME, organism-based; conditions: in vivo, 0.5 h
Method in brief: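 ERKO female mice (αERKO or βERKO), rested 48 h after shipping, placed on estrogen-free chow, and staged by daily vaginal smears. Injected in a nonestrous stage with 11 µCi [18F]FEDPN in 130 µL of 10% ethanol/saline. Killed at 30 min, 1 h or 2 h. Organs counted and reported as %ID/g ± SD, three animals per point.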

[6] = Biodistribution of [18F]FEDPN in beta estrogen receptor knock out mouse thymus after 1 h; (n=3); type: ADME, organism-based; conditions: in vivo
Method in brief: (§1)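 αERKO and βERKO mice, staged by daily vaginal smears and kept on estrogen-free chow, were studied in a nonestrous stage. Each mouse received 11 μCi of tracer in 130 μL of 10% ethanol/saline. Mice were killed at 30 min, 1 h or 2 h (n = 3 each). Organs were removed, blotted, weighed and gamma-counted against an injectate standard. Uptake is given as %ID/g ± SD.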

[7] = Biodistribution of [18F]FEDPN in beta estrogen receptor knock out mouse fat after 2 h; (n=3); type: ADME, organism-based, Adipose tissue; conditions: in vivo; method in brief: as §1
[8] = Biodistribution of [18F]FEDPN in beta estrogen receptor knock out mouse bone after 1 h; (n=3); type: ADME, organism-based, Bone element; conditions: in vivo; method in brief: as §1
[9] = Biodistribution of [18F]FEDPN in rat liver after 1 h block when given in tail vein; (n=5); type: ADME, organism-based; conditions: in vivo, iv
Method in brief: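 Immature female Sprague–Dawley rats (<25 days old) under isoflurane/O2 got 20 µCi tracer in 150 µL 20% ethanol/saline by tail vein. […] Rats were killed at 30 min, 1 h or 2 h. Organs were blotted, weighed and gamma-counted against an injectate standard. Data are %ID/g ± SD, five rats per point.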

[10] = Biodistribution of [18F]FEDPN in beta estrogen receptor knock out mouse heart after 1 h; (n=3); type: ADME, organism-based; conditions: in vivo; method in brief: as §1
[11] = Biodistribution of [18F]FEDPN in beta estrogen receptor knock out mouse fat after 30 min; (n=3); type: ADME, organism-based, Adipose tissue; conditions: in vivo, 0.5 h; method in brief: as §1
[12] = Biodistribution of [18F]FEDPN in beta estrogen receptor knock out mouse lung after 30 min; (n=3); type: ADME, organism-based; conditions: in vivo, 0.5 h; method in brief: as §1
[13] = biological target: Estrogen receptor (Mus musculus) (UniProt O08537+P19785); assay: Ratio of [18F]FEDPN uptake in uterus of ERbeta KO-mouse (diestrus) and ERalpha KO-mouse (nonestrus) after 30 min
Chain of Estrogen receptor (Mus musculus) (O08537 whole entry, looked up): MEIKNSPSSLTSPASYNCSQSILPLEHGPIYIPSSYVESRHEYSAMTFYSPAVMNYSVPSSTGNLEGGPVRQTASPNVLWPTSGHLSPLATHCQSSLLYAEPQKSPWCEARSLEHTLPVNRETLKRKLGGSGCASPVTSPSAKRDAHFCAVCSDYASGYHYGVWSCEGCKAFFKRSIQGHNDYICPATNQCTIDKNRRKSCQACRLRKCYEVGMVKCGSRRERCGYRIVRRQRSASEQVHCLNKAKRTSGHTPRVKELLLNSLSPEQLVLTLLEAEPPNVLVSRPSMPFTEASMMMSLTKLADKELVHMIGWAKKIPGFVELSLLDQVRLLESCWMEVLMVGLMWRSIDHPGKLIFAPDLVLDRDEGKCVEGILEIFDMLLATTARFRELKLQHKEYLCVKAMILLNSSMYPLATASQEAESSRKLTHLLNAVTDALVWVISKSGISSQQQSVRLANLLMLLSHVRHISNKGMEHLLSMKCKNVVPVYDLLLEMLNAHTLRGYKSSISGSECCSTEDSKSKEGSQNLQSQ
Chain of Estrogen receptor (Mus musculus) (P19785 whole entry, looked up): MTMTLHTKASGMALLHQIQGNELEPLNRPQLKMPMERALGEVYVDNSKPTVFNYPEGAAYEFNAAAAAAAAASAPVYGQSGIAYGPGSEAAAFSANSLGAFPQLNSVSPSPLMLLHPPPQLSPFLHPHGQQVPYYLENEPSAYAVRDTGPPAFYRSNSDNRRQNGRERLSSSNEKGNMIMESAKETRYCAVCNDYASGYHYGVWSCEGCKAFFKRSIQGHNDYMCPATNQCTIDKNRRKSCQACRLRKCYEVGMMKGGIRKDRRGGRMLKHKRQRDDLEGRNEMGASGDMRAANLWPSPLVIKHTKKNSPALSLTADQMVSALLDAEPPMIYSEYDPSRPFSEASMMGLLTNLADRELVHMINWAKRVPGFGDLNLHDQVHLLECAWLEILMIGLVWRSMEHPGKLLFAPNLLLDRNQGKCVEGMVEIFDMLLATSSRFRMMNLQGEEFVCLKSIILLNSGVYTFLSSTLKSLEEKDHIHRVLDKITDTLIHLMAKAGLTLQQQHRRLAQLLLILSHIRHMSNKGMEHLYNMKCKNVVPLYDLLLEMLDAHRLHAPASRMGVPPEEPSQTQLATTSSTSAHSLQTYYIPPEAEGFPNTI

Biodistribution [1] [%ID/g]	Biodistribution [2] [%ID/g]	Biodistribution [3] [%ID/g]	Biodistribution [4] [%ID/g]	Biodistribution [5] [%ID/g]	Biodistribution [6] [%ID/g]	Biodistribution [7] [%ID/g]	Biodistribution [8] [%ID/g]	Biodistribution [9] [%ID/g]	Biodistribution [10] [%ID/g]	Biodistribution [11] [%ID/g]	Biodistribution [12] [%ID/g]	Ratio [13]	Structure (SMILES)
0.44	0.91	9.81	0.65	–	–	–	–	–	–	–	–	–	C[C@]12CC[C@@H]3c4ccc(O)cc4CC[C@H]3[C@@H]1C[C@@H](F)[C@@H]2O [FLUOROESTRADIOL]
–	–	–	–	0.73	0.25	0.09	4.92	0.76	0.43	0.89	5.38	1.67	N#C[C@H](c1ccc(O)cc1)[C@@H](CCF)c1ccc(O)cc1
